# Compound activity: PubChem, several laboratories
# TNAP inh noacc = blocks human TNAP activity with no phosphate acceptor present | purified TNAP, CDP-star luminescence, 30 min | AID 1012 | P05186 | hit rate 0.26% among 200,000 | inhibition, % at 20 µM;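 active means tissue-nonspecific alkaline phosphatase inhibition above about 50% at 20 µM in the single-dose screen, limit read from the data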;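 further: 0% = DMSO negative control and 100% = EDTA positive control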
# Target sequence (P05186 whole entry, looked up): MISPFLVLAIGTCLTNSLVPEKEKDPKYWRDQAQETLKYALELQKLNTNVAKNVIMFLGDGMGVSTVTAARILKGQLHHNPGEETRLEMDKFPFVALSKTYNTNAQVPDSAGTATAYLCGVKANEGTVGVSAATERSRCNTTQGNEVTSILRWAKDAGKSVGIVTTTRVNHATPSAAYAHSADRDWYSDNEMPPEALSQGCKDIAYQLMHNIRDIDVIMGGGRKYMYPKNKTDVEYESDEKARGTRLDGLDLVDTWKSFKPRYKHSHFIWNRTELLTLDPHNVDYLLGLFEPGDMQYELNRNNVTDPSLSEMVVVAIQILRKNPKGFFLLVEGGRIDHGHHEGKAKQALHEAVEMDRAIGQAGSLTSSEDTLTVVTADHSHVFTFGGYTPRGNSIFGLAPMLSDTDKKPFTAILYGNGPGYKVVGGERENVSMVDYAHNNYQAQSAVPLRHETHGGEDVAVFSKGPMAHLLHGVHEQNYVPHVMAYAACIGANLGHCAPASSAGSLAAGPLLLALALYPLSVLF
# TNAP inh hiacc = inhibitors of human TNAP at high phosphate acceptor concentration | hit rate 0.03% among 200,000 | purified TNAP, CDP-star luminescence, 1 M DEA | inhibition, % at 20 µM;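 active means over 50% inhibition of tissue-nonspecific alkaline phosphatase at 20 µM in the single-dose screen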;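 further: plate controls were DMSO wells for no effect and EDTA-quenched wells as full inhibition for full effect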
# HCT116 bCat-KO = beta-catenin-lacking colon tumor cell growth suppression; AID 818; viability, % at 10 µM; hit rate 1.5% among 140,000; HCT116 beta-catenin knockout viability, CellTiter-Glo, 60 h; hits give low values;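 active means viability at or under a set limit, the compound median less 4 SD, cut at about 6% in these data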;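 further: 0% = Hyamine 1622 control at 20 µM and 100% = untreated cell control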
# TNAP act hiacc = increases human TNAP activity under high phosphate acceptor concentration; P05186; purified TNAP, CDP-star luminescence, 1 M DEA, 30 min; hits give high values; 0 = EDTA background, 1 = DMSO-only activity; activation factor at 20 µM; 200,000 tested, under 10 active; AID 1136;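 active means activation factor at least 2 at 20 µM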
#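 Test system – human TNAP · Doses – 20 µM single point · Incubation – 30 min, room temperature · Signal – luminescent substrate turnover signal · Read-out basis – activation factor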
# Lmaj promast = reduces viability of Leishmania major promastigotes; hit rate 9% among 200,000; resazurin fluorescence viability; AID 1063; inhibition, % at 10 µM; in the data active means inhibition above about 50%;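 further: promastigotes grown with compound for 44 hours at 28 °C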
# HCT116 PTEN-null = growth suppressors of cells with PTEN tumor suppressor deletion; HCT116 PTEN-null viability, CellTiter-Glo, 60 h; hits give low values; viability, % at 10 µM; hit rate 1.2% among 140,000; AID 827;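 active means viability at or below a set limit, 4 SD under the median of all tested compounds, cut at about 3.7% in these data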;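 further: PTEN knockout HCT116 line with beta catenin targeted HCT116 as companion control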
# Starred values were filed as active, the others as inactive; . = no result given. In the library only some 9.6% were active in any assay of this set; here they are far more common.
SMILES,TNAP inh noacc,TNAP inh hiacc,HCT116 bCat-KO,TNAP act hiacc,Lmaj promast,HCT116 PTEN-null
COc1ccc(N2CC(O)=C(c3nc(-c4ccc(F)cc4)cs3)C2=N)cc1OC,-31,-4,.,1,7,.
COc1ccc(-c2cc(-c3n[nH]c(=S)n3-c3cccc4ccccc34)[nH]n2)cc1,-96,-2,.,1,30,.
COc1ccc(-c2cc(=Nc3ccc(C)cc3)c3ccccc3o2)cc1,-1,4,70,1,63*,68
O=C(N/N=C/c1cn(-c2ccccc2)nc1-c1ccc2c(c1)OCCO2)c1ccncc1,-4,0,.,1,-2,.
CCc1ccc(-c2csc(NC(=O)C3CC(=O)N(c4ccc5c(c4)OCCO5)C3)n2)cc1 (stereo unspecified),-30,-12,10,1.1,98*,20
CCCS(=O)(=O)N1CCC(C(=O)NC2CCC(C)CC2)CC1 (stereo unspecified),-11,-3,92,1,-4,87
COCCNc1nc(-c2ccc(OC)cc2)c(-c2ccc(OC)cc2)s1,6,-7,.,1.1,2,.
O=C(CCC(=O)Nc1ccccc1)NNC(=O)C(c1ccccc1)c1ccccc1,-18,0,95,1,-2,93
C=CCOC(=O)C1=C(C)NC(SCC(=O)N(CC)CC)=C(C#N)C1c1ccco1 (stereo unspecified),-10,-1,89,1,81*,73
Fc1cccc(Cc2noc(CN3CCCN(C4Cc5ccccc5C4)CC3)n2)c1,-2,3,.,1,88*,.
CC(=O)Nc1ccc(S(=O)(=O)NC2=C(N3CCN(c4ccc(F)cc4)CC3)C(=O)c3ccccc3C2=O)cc1,-1,0,2.0*,1,61*,2.1*
Cc1ccc(NC(=O)C2C3CCCC2C3c2ccccc2)c(C)c1 (stereo unspecified),-12,3,90,1,84*,96
Cn1c(N2CCOCC2)c(/C=N/OC(=O)c2ccc(F)cc2)c2ccccc21,-13,-8,44,1.1,100*,52
CC(C)Cn1c(N)c(C(=O)COC(=O)c2cc(-c3ccccc3)nc3ccccc23)c(=O)n(C)c1=O,1,8,61,0.9,100*,46
COc1ccc(/C=N/NC(=O)CNC(=O)c2ccc(S(=O)(=O)N3CCOCC3)cc2)cc1OC,-10,-3,94,1,-8,89
Cc1ccc(N2C(=O)N(c3ccc(C)cc3)C3CS(=O)(=O)CC32)cc1 (stereo unspecified),-4,-1,.,1,6,.
COc1cccc(CN2CCC(C(=O)N3CCN(c4ccccc4F)CC3)CC2)c1,-3,6,89,0.9,89*,89
Cc1cc(C)nc(NS(=O)(=O)c2ccc(NC(=O)CSc3ncn[nH]3)cc2)n1,-7,-7,.,1.1,-1,.
Cc1cccc(C(=O)N(Cc2nc3ccccc3c(=O)[nH]2)C2CCCCC2)c1,-3,2,.,1,1,.
COCCNC(=O)CCCC(=O)NCCOC,-21,-1,103,1,-10,104
Cc1cc(C(=O)COC(=O)c2ccc([N+](=O)[O-])o2)c(C)n1CC1CCCO1 (stereo unspecified),-18,-3,.,1,82*,.
COc1ccccc1Oc1ccc(S(=O)(=O)NCc2ccccn2)cc1,-6,0,59,1,52*,66
COc1cc(OC)c(NC(=O)C(=O)CC(=O)c2ccc(C)cc2C)cc1Cl,-2,-1,.,1,100*,.
CCc1cccc(OCCCCNCCO)c1,-13,-6,100,1.1,91*,96
CC1CN(S(=O)(=O)c2cccc(C(=O)OCc3cc(=O)oc4cc(O)ccc34)c2)CC(C)O1 (stereo unspecified),-7,-1,50,1,96*,51
SMILES,TNAP inh noacc,TNAP inh hiacc,HCT116 bCat-KO,TNAP act hiacc,Lmaj promast,HCT116 PTEN-null
CC(C)CCN1CCN(CC#Cc2ccccc2)CC1CCO (stereo unspecified),-5,-1,.,1,80*,.
Cc1cccc2c1NC(=O)/C2=C\C(=O)c1cccs1,-8,1,4.9*,1,100*,2.2*
CCOc1ccc(-n2c(C)cc(C(=O)CCl)c2C)cc1,-16,-3,.,1,100*,.
CN1CC(c2ccc(C#N)cc2)C2(COc3ccccc3C2=O)C12C(=O)Nc1ccccc12 (stereo unspecified),-4,-3,78,1,90*,71
Cc1cc(-c2ccc(Cl)s2)n[nH]1,55*,-6,106,1.1,5,115
CCN1CCCC1CN(Cc1cc2ccc(C)cc2[nH]c1=O)C(=S)Nc1cccc(OC)c1 (stereo unspecified),1,-3,3.5*,1,11,2.5*
C/C(=C\c1ccccc1)CN1CCN(Cc2ccc(C)o2)C(CCO)C1 (stereo unspecified),-5,-7,.,1.1,83*,.
Cc1ccc(C(=O)N/C(=C\c2ccco2)C(=O)NCCCn2ccnc2)cc1C,-9,-3,103,1,-2,101
CCOc1ccc(OCC)c(NC(=O)CCCN2C(=S)NC(C)(C)CC2C)c1 (stereo unspecified),-7,0,91,1,3,89
CCN(CC)S(=O)(=O)c1cccc(N=NC2=C(O)CCCC2=O)c1,8,11,93,0.9,61*,96
FC(F)(F)c1cc(-c2ccco2)nc(-n2cnc3ccccc32)n1,0,-5,85,1.1,0,73
Cc1[nH]c2ccccc2c1/C=N/Nc1ccccn1,6,2,.,1,56*,.
COc1ccc2c(C)cc(N3CCN(c4ccc(F)cc4)CC3)nc2c1,-6,-2,80,1,87*,78
CCn1cc(C(=O)NCCCN2CCCC2)c(=O)c2cc(S(=O)(=O)N3CCc4ccccc4C3)ccc21,-2,-2,.,1,46,.
CCN(CC)S(=O)(=O)c1ccc(OC)c(NC(=O)CSc2cc(Cl)ccc2Cl)c1,-13,-8,85,1.1,98*,88
CCOc1ccc(CNC(=O)c2ccc(Sc3ccc(C)cc3)c(NC(C)=O)c2)cc1,-7,-6,76,1.1,94*,89
COCCn1c(SCC(=O)Nc2cc(C(C)(C)C)nn2-c2ccccc2)nnc1-c1ccncc1,-11,-4,86,1,-3,83
CCOC(=O)c1c(C)n(C)c2ccc(O)c(CN(C)C)c12,-3,0,69,1,4,72
CCOC(=O)c1c(C)[nH]c(C(=O)OCCOc2ccccc2C)c1C,-8,-3,78,1,-2,78
COc1cccc(C2=CC(c3cc(OC)ccc3OC)n3nnnc3N2)c1 (stereo unspecified),-9,1,26,1,92*,28
CC1(C(=O)CSc2n[nH]c(-c3ccccc3Cl)n2)CCC(=O)O1 (stereo unspecified),54*,-4,87,1,-6,104
